The values that follow come from ChEMBL document CHEMBL2401636, “Investigation of the noncovalent binding mode of covalent proteasome inhibitors around the transition state by combined use of cyclopropylic strain-based conformational restriction and computational modeling” (J Med Chem, 2013).

Series [1] can be described thus: Inhibition of chymotrypsin-like activity of human 20S proteasome using succinyl-Leu-Leu-Val-Tyr-4-methylcoumaryl-7-amide as substrate after 60 mins by fluorescence assay.
Series [2] can be described thus: Half life in human AB serum at 23 mM by RP-HPLC analysis. Format: ADME, cell-free. In outline:
(§1)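 Water-soluble analogues incubated at 37 °C in 0.1 M TEAA buffer, pH 7.4, or in human AB serum. Compound remaining was followed over time by HPLC, and the half-life was derived. Buffer half-lives are given in hours and serum half-lives in minutes.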

The nature of series [3]: Half life in TEAA buffer at 7.5 mM by RP-HPLC analysis. The class given is physicochemical. The essentials: as §1
The test system of the next series is KB. Kind of series: Cytotoxicity against human KB cells after 72 hrs. The class given is functional, cell-based.
The nature of series [4]: Cytotoxicity against human HS-Sultan cells after 72 hrs. Format: functional, cell-based.
The next series relates to HCT-116. Kind of series: Cytotoxicity against human HCT116 cells after 72 hrs. Format: functional, cell-based. The conditions noted are these: HCT-116, 72 h.
Series [5] in a line: Inhibition proteasome (unknown origin). On the set-up: species or system Homo sapiens.

Each structure is given as a SMILES string. Bounds are passed on as bounds.

Take `CC[C@H](C)[C@@H]1C(=O)O[C@H]1C(=O)N[C@H]1C[C@H]1[C@H](C)[C@@H](CCc1ccccc1)NC(=O)[C@H](C)NC(=O)c1ccc2ccccc2c1`: the concentration for half-maximal inhibition (IC50) (in general, the point on the concentration scale where inhibition reaches its midpoint) in series [1] came to 630 nM.
With `CC[C@H](C)[C@@H]1C(=O)O[C@H]1C(=O)N[C@H]1C[C@H]1[C@H](C)[C@@H](CCc1ccccc1)NC(=O)[C@H](C)N`, in series [2], the half-life (usually how long it takes for the measured level to halve) at 23000 µM stood at 4.7 min. Moreover, the half-life at 7500 µM in series [3] is 21 h.
`CC[C@H](C)[C@@H]1C(=O)O[C@H]1C(=O)N[C@H]1C[C@H]1[C@@H](C)[C@@H](CCc1ccccc1)NC(=O)c1ccc2ccccc2c1` returned an IC50 in series [1] of 140 nM.
On to `CC[C@H](C)[C@@H]1C(=O)O[C@H]1C(=O)N[C@H]1C[C@H]1C[C@@H](CCc1ccccc1)NC(=O)[C@H](C)NC(=O)OCc1ccccc1`, for which the IC50 in series [1] turned out to be 5.7 nM; in the series with KB it was 2600 nM; in series [4], 870 nM.
Turning to `CC[C@H](C)[C@@H]1C(=O)O[C@H]1C(=O)N[C@H]1C[C@H]1[C@H](C)[C@@H](CCc1ccccc1)NC(=O)[C@H](C)NC(=O)OCc1ccccc1`, the IC50 is 280 nM in series [1], > 10000 nM with HCT-116, > 10000 nM with KB and 1800 nM in series [4].
`CC[C@H](C)[C@@H]1C(=O)O[C@H]1C(=O)N[C@H]1C[C@H]1C[C@@H](CCc1ccccc1)NC(=O)[C@H](C)N` (mixture of isomers) registered a half-life at 23000 µM in series [2] of 2.3 min. In series [3], this compound gave a half-life at 7500 µM of 10 h.
In the case of `CC[C@H](C)[C@@H]1C(=O)O[C@H]1C(=O)N[C@H]1C[C@H]1C[C@@H](CCc1ccccc1)NC(=O)[C@H](C)NC(=O)c1ccc2ccccc2c1`, the IC50 in series [1] stood at 10 nM.
As for `CC[C@H](C)[C@@H]1C(=O)O[C@H]1C(=O)N[C@H]1C[C@H]1[C@@H](C)[C@@H](CCc1ccccc1)NC(=O)[C@H](C)NC(=O)OCc1ccccc1`, the IC50 came out at 47 nM in series [1], 630 nM with HCT-116, 1700 nM in the series on KB and 310 nM in series [4].
`CC[C@H](C)[C@@H]1C(=O)O[C@H]1C(=O)N[C@H]1C[C@H]1[C@H](C)[C@@H](CCc1ccccc1)NC(=O)c1ccc2ccccc2c1`: in series [1], half-maximal inhibition (IC50) was put at 750 nM.
The same measure, in the same setting: under `CC[C@H](C)[C@@H]1C(=O)O[C@H]1C(=O)N[C@H]1C[C@H]1[C@@H](C)[C@@H](CCc1ccccc1)NC(=O)[C@H](C)NC(=O)c1ccc2ccccc2c1` stands 42 nM.
In series [2], `CC[C@H](C)[C@@H]1C(=O)O[C@H]1C(=O)N[C@H]1C[C@H]1[C@@H](C)[C@@H](CCc1ccccc1)NC(=O)[C@H](C)N` had a half-life at 23000 µM of 4.2 min. The half-life at 7500 µM in series [3] was 14 h.
Regarding `CC[C@H](C)[C@@H]1C(=O)O[C@H]1C(=O)N[C@H]1C[C@H]1C[C@H](NC(=O)[C@H](C)N)C(=O)O` [BELACTOSIN A], the 50% inhibitory concentration (IC50) amounted to 1440 nM in series [1] and 304 nM in series [5].
For `CC[C@H](C)[C@@H]1C(=O)O[C@H]1C(=O)N[C@H]1C[C@H]1C[C@@H](CCc1ccccc1)NC(=O)c1ccc2ccccc2c1`, the IC50 in series [1] amounted to 33 nM.
